Holding throughout (assay type): functional
The test system of one assay is Candida albicans. The experiment in a line: Antifungal activity against Candida albicans ATCC 10145 after 48 hrs by twofold tube dilution method. Particulars: ATCC 10145, 48 h. The procedure, abridged:
(§1)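 Fungi maintained in Sabouraud Dextrose Broth for 48 h at 25 ± 1 °C. Testing by twofold dilution in Sabouraud Dextrose Broth, pH 7.4, with DMSO stocks serially diluted from 125 to 1 µg/ml. Inoculated broth-only tubes served as controls. After 48 h at 25 ± 1 °C, the last tube showing no growth was recorded as the MIC.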

In assay [1] the test system is Mycobacterium tuberculosis. As to the kind of experiment: Antitubercular activity against Mycobacterium tuberculosis H37Rv by microplate alamar blue assay. The method in brief:
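M. tuberculosis H37Rv, with compounds that reached at least 90% inhibition in the primary screen. Serial dilution to lower concentrations, microplate Alamar blue assay. MIC taken as the lowest inhibitory concentration. Streptomycin used as reference.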

The test system of the next assay is Staphylococcus aureus. The experiment in a line: Antibacterial activity against Staphylococcus aureus ATCC 25923 after 18 to 20 hrs by twofold tube dilution method. The procedure, abridged:
(§2)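 Bacterial cultures grown 18–24 h at 37 ± 1 °C in Mueller–Hinton Broth. Testing by twofold tube dilution in Mueller–Hinton Broth, pH 7.4. Inoculated broth-only tubes served as controls. MIC taken as the lowest concentration preventing visible growth.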

A further assay has as its system Aspergillus fumigatus. As to the kind of experiment: Antifungal activity against Aspergillus fumigatus after 48 hrs by twofold tube dilution method. The procedure, abridged: as §1
The next assay deals with Klebsiella pneumoniae. The experiment in a line: Antibacterial activity against Klebsiella pneumoniae ATCC 13883 after 18 to 20 hrs by twofold tube dilution method. The procedure, abridged: as §2
For assay [2], the system named is Mycobacterium tuberculosis. The experiment in a line: Antitubercular activity against Mycobacterium tuberculosis H37Rv at 7.25 ug/ml by microplate alamar blue assay. The procedure, abridged:
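M. tuberculosis H37Rv (ATCC 27294) in BACTEC 12B medium, broth microdilution with microplate Alamar blue read-out. Primary screen at a single concentration of 7.25 µg/ml. Result expressed as percent inhibition.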
On the technique in general: Resazurin is reduced to fluorescent resorufin, in cell work by metabolically active cells.

The subject of another assay is Enterococcus faecalis. The experiment in a line: Antibacterial activity against Enterococcus faecalis ATCC 29212 after 18 to 20 hrs by twofold tube dilution method. The procedure, abridged:
as §2

For a further assay, the system named is Escherichia coli. As to the kind of experiment: Antibacterial activity against Escherichia coli ATCC 25922 after 18 to 20 hrs by twofold tube dilution method. The method in brief: as §2

Converted amounts (≈) assume the structure as drawn. Where only a bound is given, the exact number is not on record here.

Regarding `COc1ccc(/C=C/c2nc3cc(Br)ccc3[nH]2)cc1OC`, the MIC (usually the least concentration at which growth counts as inhibited) in the assay with Candida albicans is 1 µg/mL (≈ 2.78 µM); in assay [1], more than 75 µg/mL; against Staphylococcus aureus, 2 µg/mL (≈ 5.57 µM); in the assay on Aspergillus fumigatus it was 2 µg/mL (≈ 5.57 µM); with Klebsiella pneumoniae, 8 µg/mL (≈ 22.3 µM); in the assay with Enterococcus faecalis it was 2 µg/mL (≈ 5.57 µM). In addition, the minimal inhibitory concentration (MIC) against Escherichia coli was 31.2 µg/mL (≈ 87 µM). Further, the inhibition (usually the percentage by which the read-out fell short of the control) at 7.25 µg/mL in assay [2] is 54%.

`O=[N+]([O-])c1ccc2[nH]c(/C=C/c3ccc4c(c3)OCO4)nc2c1`: the minimum inhibitory concentration (MIC) with Candida albicans is 16.1 µg/mL (≈ 52.1 µM); in assay [1], more than 75 µg/mL; against Staphylococcus aureus, 31.2 µg/mL (≈ 101 µM); with Aspergillus fumigatus, 16.1 µg/mL (≈ 52.1 µM); in the assay on Klebsiella pneumoniae, 62.5 µg/mL (≈ 202 µM); in the assay on Enterococcus faecalis, 31.2 µg/mL (≈ 101 µM). Moreover, in the assay on Escherichia coli, inhibition of growth (MIC) required 31.2 µg/mL (≈ 101 µM).

As to `Brc1ccc2[nH]c(/C=C/c3ccc4c(c3)OCO4)nc2c1`, the minimum inhibitory concentration (MIC) is 31.2 µg/mL (≈ 91.1 µM) against Candida albicans; more than 75 µg/mL in assay [1]; 8 µg/mL (≈ 23.3 µM) with Staphylococcus aureus; 31.2 µg/mL (≈ 91.1 µM) with Aspergillus fumigatus; 16.1 µg/mL (≈ 47 µM) against Klebsiella pneumoniae; 31.2 µg/mL (≈ 91.1 µM) against Enterococcus faecalis. Moreover, in the assay on Escherichia coli, the MIC came out at 31.2 µg/mL (≈ 91.1 µM).

With `O=[N+]([O-])c1ccc2[nH]c(/C=C/c3ccccc3)nc2c1`, the MIC against Candida albicans was 16.1 µg/mL (≈ 60.8 µM); in assay [1], more than 75 µg/mL; in the assay on Staphylococcus aureus it was 8 µg/mL (≈ 30.2 µM); with Aspergillus fumigatus, 16.1 µg/mL (≈ 60.8 µM); against Klebsiella pneumoniae it was 4 µg/mL (≈ 15.1 µM); against Enterococcus faecalis it was 31.2 µg/mL (≈ 118 µM). For the same compound, the lowest concentration to inhibit growth in the assay with Escherichia coli (MIC) was 31.2 µg/mL (≈ 118 µM).

On to `Oc1cccc(/C=C/c2nc3cc(Br)ccc3[nH]2)c1`, for which the MIC against Candida albicans was 4 µg/mL (≈ 12.7 µM); in assay [1] it was more than 75 µg/mL; against Staphylococcus aureus, 1 µg/mL (≈ 3.17 µM); against Aspergillus fumigatus it was 8 µg/mL (≈ 25.4 µM); against Klebsiella pneumoniae, 4 µg/mL (≈ 12.7 µM); with Enterococcus faecalis it was 1 µg/mL (≈ 3.17 µM). In the assay with Escherichia coli, this compound displayed a minimum inhibitory concentration (MIC) of 4 µg/mL (≈ 12.7 µM).

`CN[C@@H]1[C@H](O[C@H]2[C@H](O[C@H]3[C@H](O)[C@@H](O)[C@H](N=C(N)N)[C@@H](O)[C@@H]3N=C(N)N)O[C@@H](C)[C@]2(O)C=O)O[C@@H](CO)[C@H](O)[C@H]1O` [STREPTOMYCIN] registered an inhibition at 7.25 µg/mL in assay [2] of 100%.

In the case of `Cc1ccc(/C=C/c2nc3cc(Br)ccc3[nH]2)cc1`, the MIC in the assay with Candida albicans was 4 µg/mL (≈ 12.8 µM); in assay [1], more than 75 µg/mL; in the assay with Staphylococcus aureus it was 31.2 µg/mL (≈ 99.8 µM); in the assay with Aspergillus fumigatus, 8 µg/mL (≈ 25.5 µM); in the assay with Klebsiella pneumoniae, 8 µg/mL (≈ 25.5 µM); in the assay on Enterococcus faecalis it was 31.2 µg/mL (≈ 99.8 µM). Inhibition of growth against Escherichia coli (MIC) required 16 µg/mL (≈ 51.1 µM). This compound gave an inhibition at 7.25 µg/mL in assay [2] of 63%.

`O=[N+]([O-])c1ccc2[nH]c(/C=C/c3ccc(Cl)cc3Cl)nc2c1`: the MIC was 16.1 µg/mL (≈ 48.2 µM) against Candida albicans; more than 75 µg/mL in assay [1]; 31.2 µg/mL (≈ 93.5 µM) with Staphylococcus aureus; 31.2 µg/mL (≈ 93.5 µM) in the assay on Aspergillus fumigatus; 62.5 µg/mL (≈ 187 µM) against Klebsiella pneumoniae; 31.2 µg/mL (≈ 93.5 µM) with Enterococcus faecalis. Besides, 62.5 µg/mL (≈ 187 µM) was the least that counted as inhibitory with Escherichia coli (MIC). This compound also registered an inhibition at 7.25 µg/mL in assay [2] of 45%.

For `Cc1ccc(/C=C/c2nc3cc([N+](=O)[O-])ccc3[nH]2)cc1`, the minimum inhibitory concentration (MIC) is 31.2 µg/mL (≈ 112 µM) in the assay with Candida albicans; more than 75 µg/mL in assay [1]; 4 µg/mL (≈ 14.3 µM) in the assay with Staphylococcus aureus; 31.2 µg/mL (≈ 112 µM) against Aspergillus fumigatus; 16.1 µg/mL (≈ 57.7 µM) against Klebsiella pneumoniae; 16.1 µg/mL (≈ 57.7 µM) against Enterococcus faecalis. The compound further displayed a minimum inhibitory concentration (MIC) in the assay on Escherichia coli of 62.5 µg/mL (≈ 224 µM).

As for `O=[N+]([O-])c1ccc2[nH]c(/C=C/c3cccc(O)c3)nc2c1`, the minimal inhibitory concentration (MIC) is 31.2 µg/mL (≈ 111 µM) in the assay with Candida albicans; more than 75 µg/mL in assay [1]; 4 µg/mL (≈ 14.2 µM) with Staphylococcus aureus; 62.5 µg/mL (≈ 222 µM) with Aspergillus fumigatus; 31.2 µg/mL (≈ 111 µM) against Klebsiella pneumoniae; 31.2 µg/mL (≈ 111 µM) with Enterococcus faecalis. Further, the MIC with Escherichia coli was 31.2 µg/mL (≈ 111 µM).

Regarding `COc1ccc(/C=C/c2nc3cc([N+](=O)[O-])ccc3[nH]2)cc1OC`, the MIC in the assay with Candida albicans was 16.1 µg/mL (≈ 49.6 µM); in assay [1], more than 75 µg/mL; in the assay on Staphylococcus aureus it was 31.2 µg/mL (≈ 96.1 µM); against Aspergillus fumigatus, 31.2 µg/mL (≈ 96.1 µM); in the assay with Klebsiella pneumoniae, 16.1 µg/mL (≈ 49.6 µM); in the assay on Enterococcus faecalis, 31.2 µg/mL (≈ 96.1 µM). In the assay with Escherichia coli, this compound came in with a minimum inhibitory concentration (MIC) of 31.2 µg/mL (≈ 96.1 µM).

Take `Brc1ccc2[nH]c(/C=C/c3ccccc3)nc2c1`: the MIC with Candida albicans was 8 µg/mL (≈ 26.7 µM); in assay [1], more than 75 µg/mL; against Staphylococcus aureus it was 2 µg/mL (≈ 6.69 µM); against Aspergillus fumigatus it was 8 µg/mL (≈ 26.7 µM); with Klebsiella pneumoniae, 31.2 µg/mL (≈ 104 µM); in the assay on Enterococcus faecalis it was 16.1 µg/mL (≈ 53.9 µM). This compound also registered a minimal inhibitory concentration (MIC) in the assay with Escherichia coli of 16.1 µg/mL (≈ 53.9 µM). For the same compound, the inhibition at 7.25 µg/mL in assay [2] amounted to 83%.

In the case of `Clc1ccc(/C=C/c2nc3cc(Br)ccc3[nH]2)c(Cl)c1`, the MIC against Candida albicans is 31.2 µg/mL (≈ 84.9 µM); in assay [1], more than 75 µg/mL; against Staphylococcus aureus it was 16.1 µg/mL (≈ 43.8 µM); in the assay on Aspergillus fumigatus, 16.1 µg/mL (≈ 43.8 µM); against Klebsiella pneumoniae it was 2 µg/mL (≈ 5.43 µM); in the assay on Enterococcus faecalis, 8 µg/mL (≈ 21.7 µM). In the assay with Escherichia coli, this compound came in with an MIC of 31.2 µg/mL (≈ 84.9 µM). Moreover, the inhibition at 7.25 µg/mL in assay [2] came to 76%.

For `O=C(O)c1cn(C2CC2)c2cc(N3CCNCC3)c(F)cc2c1=O` [CIPROFLOXACIN], the MIC was determined as 0.78 µg/mL (≈ 2.35 µM) in the assay with Staphylococcus aureus, 0.19 µg/mL (≈ 0.573 µM) with Klebsiella pneumoniae and 0.7 µg/mL (≈ 2.11 µM) with Enterococcus faecalis.

On to `OC(Cn1cncn1)(Cn1cncn1)c1ccc(F)cc1F` [FLUCONAZOLE], for which the MIC with Candida albicans and in the assay on Aspergillus fumigatus was 2 µg/mL (≈ 6.53 µM) in each case.

(Values after ChEMBL document CHEMBL1154099, “Synthesis and evaluation of in vitro anti-microbial and anti-tubercular activity of 2-styryl benzimidazoles” (2009).)
